SMILES strings stand for the structures.

Experiment [1] in a line: Cytotoxicity against multidrug-resistant human KBV1 cells by MTS/PMS assay. It is filed as functional, cell-based. The following applies: KB-V1. The method in brief:
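Mycoplasma-free KB-V1 carcinoma cells, selected from KB-3-1 for vinblastine resistance and obtained from the NCI Laboratory of Cell Biology. They show a full multidrug-resistance phenotype including P-170 glycoprotein efflux pump expression. Cytotoxicity expressed as IC50.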

Experiment [2] in a line: Cytotoxicity against drug-sensitive human KB-3-1 cells by MTS/PMS assay.
Experiment [3] can be described thus: Resistance index, ratio for IC50 for multidrug-resistant human KBV1 cells to IC50 for drug-sensitive human KB-3-1 cells.

For the compound `COC(=O)c1ccccc1-c1c2ccc(=N)cc-2oc2cc(N)ccc12.Cl` [RHODAMINE123], the figures for the IC50 in experiment [1] and in experiment [2] were over 500000 nM and 2200 nM, respectively. Also, the “Ratio IC50” value in experiment [3] is over 225.

On to `COc1ccc(C2=C(c3ccc(O)cc3)CN3CCC[C@@H]3C2)cc1OC`, for which the IC50 (in general, the midpoint of a concentration-inhibition curve) in experiment [1] came out at 425 nM; in experiment [2], 403 nM.

In the case of `COc1ccc2c3c(c4cc(OC)c(OC)cc4c2c1)C[C@H]1CCCN1C3` [(-)-ANTOFINE], the IC50 in experiment [1] is 14 nM; in experiment [2] it was 16 nM.

Regarding `COc1cc2c3c(c4ccc(O)cc4c2cc1OC)CN1CCC[C@@H]1C3`, the IC50 is 10 nM in experiment [1] and 7 nM in experiment [2].

Turning to `COc1ccc(C2=C(c3ccc(OC)c(OC)c3)C[C@H]3CCCN3C2)cc1`, the IC50 was 2440 nM in experiment [1] and 2630 nM in experiment [2].

In the case of `COc1cc2c3c(c4cc(OC)c(OC)cc4c2cc1OC)CN1CCC[C@@H]1C3` [TYLOPHORINE], the IC50 is 173 nM in experiment [1] and 214 nM in experiment [2].

Regarding `COc1cc2c(cc1O)c1c(c3cc(OC)c(OC)cc32)C[C@H]2CCCN2C1`, the IC50 in experiment [1] is 17 nM; in experiment [2] it was 15 nM.

Regarding `COc1cc2c3c(c4ccc(OC)c(OC)c4c2cc1OC)C[C@@H]1CCCN1C3`, the IC50 in experiment [1] came to 54 nM; in experiment [2], 43 nM.

On to `CC[C@]1(O)C[C@@H]2CN(CCc3c([nH]c4ccccc34)[C@@](C(=O)OC)(c3cc4c(cc3OC)N(C)[C@H]3[C@@](O)(C(=O)OC)[C@H](OC(C)=O)[C@]5(CC)C=CCN6CC[C@]43[C@@H]65)C2)C1` [VINBLASTINE], for which the “Ratio IC50” value in experiment [3] is given as 210.

Values taken from ChEMBL document CHEMBL1150633, “In vitro cytotoxic activity of phenanthroindolizidine alkaloids from Cynanchum vincetoxicum and Tylophora tanakae against drug-sensitive and multidrug-resistant cancer cells” (J Nat Prod, 2002).
